Test results reported in ChEMBL document CHEMBL1127544, “A new series of photoactivatable and iodinatable linear vasopressin antagonists” (J Med Chem, 1994).

Experiments:
[1] = biological target: T1, Vasopressin V1a receptor (Rattus norvegicus, UniProt P30560); assay: Inhibition constant for V1a receptor of rat liver membrane
Procedure, shortened: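 Competition binding on rat liver membranes (male rat), 5 or 10 μg/assay, 45 min at 30 °C in the dark. Unlabeled peptide 10^-11 to 10^-7 or 10^-6 M against 60 pM [125I]Phaa-D-Tyr(Me)-Phe-Gln-Asn-Arg-Pro-Arg-Tyr-NH2. Nonspecific binding with 1 μM vasopressin. Separation by GF/C filtration. Ki = IC50 × Kd/(Kd + [tracer]), tracer Kd 0.06 nM. Triplicates.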

[2] = biological target: T1, Vasopressin V1a receptor; assay: Tested for inhibition constant determined from vasopressin induced inositol phosphates accumulation performed on WRK1 cell line of V1a receptor subtype; type: cell-based
Procedure, shortened: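 WRK1 cells prelabeled 3 days with myo-[3H]inositol (2 μCi/mL), then serum-starved 30 min. Preincubated 15 min at 37 °C in PBS with 10 mM LiCl, 1 mg/mL BSA and analogue, then 3 nM AVP or vehicle for 6 min. Stopped with perchloric acid. Total inositol phosphates separated on Dowex. Ki act derived from the antagonism curves. At least three experiments in duplicate.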

[3] = biological target: Vasopressin V2 receptor (Rattus norvegicus, UniProt Q00788); assay: Tested for inhibition constant at V2 receptor of rat kidney membrane
Procedure, shortened: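 Rat renal medullary membranes (male rat, freshly prepared), 28.5 μg/assay, 45 min at 30 °C in 50 mM Tris-HCl pH 7.4, 5 mM MgCl2, 1 mg/mL BSA. Competition against 10^-9 M [3H]AVP. Nonspecific binding with 1 μM vasopressin. Filtration over GF/C. Triplicate determinations.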

[4] = biological target: T2, Oxytocin receptor (Rattus norvegicus, UniProt P70536); assay: Tested for inhibition constant at OT receptor of rat mammary glands
T2 sequence (P70536 whole entry): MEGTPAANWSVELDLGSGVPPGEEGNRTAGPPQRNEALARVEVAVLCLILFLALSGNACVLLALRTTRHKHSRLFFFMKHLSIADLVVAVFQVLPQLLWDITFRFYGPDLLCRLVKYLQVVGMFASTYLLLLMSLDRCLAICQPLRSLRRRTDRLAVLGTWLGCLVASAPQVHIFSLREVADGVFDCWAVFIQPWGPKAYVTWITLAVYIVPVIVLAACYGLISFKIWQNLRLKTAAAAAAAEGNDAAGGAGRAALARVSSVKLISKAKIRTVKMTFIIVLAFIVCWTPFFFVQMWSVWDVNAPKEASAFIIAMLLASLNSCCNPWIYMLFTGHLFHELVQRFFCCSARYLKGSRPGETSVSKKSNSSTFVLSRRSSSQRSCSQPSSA
Procedure, shortened: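 Rat mammary gland membranes (female rat), 2 or 5 μg/assay, 45 min at 30 °C in 50 mM Tris-HCl pH 7.4, 5 mM MgCl2, 1 mg/mL BSA. Competition against 60 pM [125I]d(CH2)5[Tyr(Me)2,Thr4,Orn8,Tyr-NH2 9]VT. Nonspecific binding with 1 μM oxytocin. Filtration over GF/C. Triplicate determinations.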

[5] = biological target: T1, Vasopressin V1a receptor; assay: Tested for dissociation constant at V1a receptor of rat liver membrane
Procedure, shortened: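 Saturation binding of the 125I-labeled azido analogues on rat liver membranes (5 μg), rising labeled-ligand concentrations, run as the competition protocol (45 min, 30 °C, Tris-HCl pH 7.4, MgCl2, BSA, filtration). Nonspecific binding with 250-fold excess of the matching unlabeled analogue. Kd from Scatchard plot. Triplicate values, three independent experiments.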

Chain of Vasopressin V2 receptor (Q00788 whole entry): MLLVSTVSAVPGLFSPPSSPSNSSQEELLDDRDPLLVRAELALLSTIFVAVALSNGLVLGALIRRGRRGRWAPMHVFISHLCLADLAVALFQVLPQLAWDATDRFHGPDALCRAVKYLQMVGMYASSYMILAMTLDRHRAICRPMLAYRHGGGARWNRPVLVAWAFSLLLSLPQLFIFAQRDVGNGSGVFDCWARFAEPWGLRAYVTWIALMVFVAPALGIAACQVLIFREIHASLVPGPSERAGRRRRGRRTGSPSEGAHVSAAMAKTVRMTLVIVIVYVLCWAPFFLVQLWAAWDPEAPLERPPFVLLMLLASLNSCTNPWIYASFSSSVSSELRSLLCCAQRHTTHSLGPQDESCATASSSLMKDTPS
T1 sequence (P30560 whole entry): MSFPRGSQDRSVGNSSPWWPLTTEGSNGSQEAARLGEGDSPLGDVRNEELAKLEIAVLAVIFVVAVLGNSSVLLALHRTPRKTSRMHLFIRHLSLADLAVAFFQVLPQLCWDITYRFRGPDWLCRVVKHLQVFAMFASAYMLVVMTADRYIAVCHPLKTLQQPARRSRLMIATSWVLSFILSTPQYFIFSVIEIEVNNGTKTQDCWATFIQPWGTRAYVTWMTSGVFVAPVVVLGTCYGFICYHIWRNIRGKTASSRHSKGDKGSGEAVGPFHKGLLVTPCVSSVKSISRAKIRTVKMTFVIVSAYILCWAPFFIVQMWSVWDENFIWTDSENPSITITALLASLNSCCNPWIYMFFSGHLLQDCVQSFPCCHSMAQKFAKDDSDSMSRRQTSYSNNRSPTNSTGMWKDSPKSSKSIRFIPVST

Row | Compound | Ki [1] [pM] | Ki [2] [pM] | Ki [3] [pM] | Ki [4] [pM] | Kd [5] [pM]
1 | COc1ccc(C[C@@H](NC(=O)CCCc2ccc(N=[N+]=[N-])cc2)C(=O)N[C@@H](Cc2ccccc2)C(=O)N[C@@H](CCC(N)=O)C(=O)N[C@@H](CC(N)=O)C(=O)N[C@@H](CCCN=C(N)N)C(=O)N2CCC[C@H]2C(=O)N[C@@H](CCCN=C(N)N)C(=O)N[C@@H](Cc2ccc(O)cc2)C(N)=O)cc1 (stereo in doubt; 17) | 40 |  |  |  | 
2 | COc1ccc(C[C@@H](NC(=O)CCc2ccc(N=[N+]=[N-])cc2)C(=O)N[C@@H](Cc2ccccc2)C(=O)N[C@@H](CCC(N)=O)C(=O)N[C@@H](CC(N)=O)C(=O)N[C@@H](CCCN=C(N)N)C(=O)N2CCC[C@H]2C(=O)N[C@@H](CCCN=C(N)N)C(=O)N[C@@H](Cc2ccc(O)cc2)C(N)=O)cc1 (stereo in doubt; 20) | 470 | 110 | 1600 | 37700 | 190
3 | COc1ccc(C[C@@H](NC(=O)CCc2cccc(N=[N+]=[N-])c2)C(=O)N[C@@H](Cc2ccccc2)C(=O)N[C@@H](CCC(N)=O)C(=O)N[C@@H](CC(N)=O)C(=O)N[C@@H](CCCNC(=N)N)C(=O)N2CCC[C@H]2C(=O)N[C@@H](CCCNC(=N)N)C(=O)N[C@@H](Cc2ccc(O)cc2)C(N)=O)cc1 (stereo in doubt; 16) | 160 |  |  |  | 
4 | COc1ccc(C[C@@H](NC(=O)c2cccc(N=[N+]=[N-])c2)C(=O)N[C@@H](Cc2ccccc2)C(=O)N[C@@H](CCC(N)=O)C(=O)N[C@@H](CC(N)=O)C(=O)N[C@@H](CCCN=C(N)N)C(=O)N2CCC[C@H]2C(=O)N[C@@H](CCCN=C(N)N)C(=O)N[C@@H](Cc2ccc(O)cc2)C(N)=O)cc1 | 17800 |  |  |  | 
5 | COc1ccc(C[C@@H](NC(=O)CCCc2ccc(N=[N+]=[N-])cc2)C(=O)N[C@@H](Cc2ccccc2)C(=O)N[C@@H](CCC(N)=O)C(=O)N[C@@H](CC(N)=O)C(=O)N[C@@H](CCCN=C(N)N)C(=O)N2CCC[C@H]2C(=O)N[C@@H](CCCN=C(N)N)C(=O)N[C@@H](Cc2ccc(O)cc2)C(N)=O)cc1 (stereo in doubt; 22) |  |  |  | 18000 | 
6 | COc1ccc(C[C@@H](NC(=O)CCc2ccc(N=[N+]=[N-])cc2)C(=O)N[C@@H](Cc2ccccc2)C(=O)N[C@@H](CCC(N)=O)C(=O)N[C@@H](CC(N)=O)C(=O)N[C@@H](CCCN=C(N)N)C(=O)N2CCC[C@H]2C(=O)N[C@@H](CCCN=C(N)N)C(=O)N[C@@H](Cc2ccc(O)cc2)C(N)=O)cc1 (stereo in doubt; 15) | 200 |  |  |  | 

The next lines start with the values.

Row | Ki [1] [pM] | Ki [2] [pM] | Ki [3] [pM] | Ki [4] [pM] | Kd [5] [pM] | Compound
7 | 270 | 130 | 16000 | 1400 | 54 | COc1ccc(C[C@@H](NC(=O)CCc2cccc(N=[N+]=[N-])c2)C(=O)N[C@@H](Cc2ccccc2)C(=O)N[C@@H](CCC(N)=O)C(=O)N[C@@H](CC(N)=O)C(=O)N[C@@H](CCCNC(=N)N)C(=O)N2CCC[C@H]2C(=O)N[C@@H](CCCNC(=N)N)C(=O)N[C@@H](Cc2ccc(O)cc2)C(N)=O)cc1 (stereo in doubt; 21)
8 | 20000 |  |  |  |  | COc1ccc(C[C@@H](NC(=O)c2ccc(N=[N+]=[N-])cc2)C(=O)N[C@@H](Cc2ccccc2)C(=O)N[C@@H](CCC(N)=O)C(=O)N[C@@H](CC(N)=O)C(=O)N[C@@H](CCCNC(=N)N)C(=O)N2CCC[C@H]2C(=O)N[C@@H](CCCNC(=N)N)C(=O)N[C@@H](Cc2ccc(O)cc2)C(N)=O)cc1
9 | 590 | 200 | 8000 | 4800 | 150 | COc1ccc(C[C@@H](NC(=O)Cc2ccc(N=[N+]=[N-])cc2)C(=O)N[C@@H](Cc2ccccc2)C(=O)N[C@@H](CCC(N)=O)C(=O)N[C@@H](CC(N)=O)C(=O)N[C@@H](CCCNC(=N)N)C(=O)N2CCC[C@H]2C(=O)N[C@@H](CCCNC(=N)N)C(=O)N[C@@H](Cc2ccc(O)cc2)C(N)=O)cc1 (stereo in doubt; 18)
10 | 310 |  |  |  |  | COc1ccc(C[C@@H](NC(=O)Cc2cccc(N=[N+]=[N-])c2)C(=O)N[C@@H](Cc2ccccc2)C(=O)N[C@@H](CCC(N)=O)C(=O)N[C@@H](CC(N)=O)C(=O)N[C@@H](CCCNC(=N)N)C(=O)N2CCC[C@H]2C(=O)N[C@@H](CCCNC(=N)N)C(=O)N[C@@H](Cc2ccc(O)cc2)C(N)=O)cc1 (stereo in doubt; 14)
11 | 120 |  |  |  |  | COc1ccc(C[C@@H](NC(=O)Cc2ccc(N=[N+]=[N-])cc2)C(=O)N[C@@H](Cc2ccccc2)C(=O)N[C@@H](CCC(N)=O)C(=O)N[C@@H](CC(N)=O)C(=O)N[C@@H](CCCNC(=N)N)C(=O)N2CCC[C@H]2C(=O)N[C@@H](CCCNC(=N)N)C(=O)N[C@@H](Cc2ccc(O)cc2)C(N)=O)cc1 (stereo in doubt; 13)
12 | 1100 | 240 | 10000 | 650 |  | COc1ccc(C[C@@H](NC(=O)Cc2cccc(N=[N+]=[N-])c2)C(=O)N[C@@H](Cc2ccccc2)C(=O)N[C@@H](CCC(N)=O)C(=O)N[C@@H](CC(N)=O)C(=O)N[C@@H](CCCNC(=N)N)C(=O)N2CCC[C@H]2C(=O)N[C@@H](CCCNC(=N)N)C(=O)N[C@@H](Cc2ccc(O)cc2)C(N)=O)cc1 (stereo in doubt; 19)
